Assay results from different studies.
Lines come from different studies, so protocols differ.
MAP2K3: Dual specificity mitogen-activated protein kinase kinase 3 (MAP2K3, Homo sapiens, UniProt P46734)
BCHE: Cholinesterase (BCHE, Equus caballus, UniProt P81908)

Compound	target	assay	setting	endpoint	result
Nc1ncc(-c2nc(N3CCOCC3)nc(N3CCOCC3)n2)c(C(F)F)n1	MAP2K3	binding, competition with immobilised ligand	10 µM	remaining binding	78%
COc1cc2c(cc1OC)C(=O)N(Cc1cnc3c(c1)OCCN3C)C2	BCHE	enzyme activity, inhibitor, Ellman	1 µM	inhibition	13.6%
O=P(O)(O)O[C@H]1O[C@H](CO)[C@@H](O)[C@H](O)[C@H]1O	Glycogen phosphorylase, muscle form (PYGM, Oryctolagus cuniculus, UniProt P00489)	enzyme activity, substrate		Km	920 µM
Cc1nn(C)cc1-c1nc2c(N3CCN(Cc4ccc(Cl)cc4)CC3)c(Cl)cnc2[nH]1	Mitogen-activated protein kinase kinase kinase 6 (MAP3K6, Homo sapiens, UniProt O95382)	binding, competition with immobilised ligand	1 µM	remaining binding	100%
Cn1cc(-c2cccc(N3CCc4c(sc5c4CC(C)(C)C5)C3=O)c2CO)cc(Nc2ccncn2)c1=O	MAP2K3	enzyme activity, inhibitor	1 µM	inhibition	2%
COc1ncccc1-c1cnn2ccc(N3CCN(C(=O)OC(C)C)CC3)nc12	SRSF protein kinase 2 (SRPK2, Homo sapiens, UniProt P78362)	binding, competition with immobilised ligand	1 µM	remaining binding	28%
COc1cc2c(cc1OC)C(=O)N(Cc1cccc(N3CCCCC3)n1)C2	BCHE	enzyme activity, inhibitor, Ellman	1 µM	inhibition	4.8%
C#Cc1n[nH]c2c(-c3cn([C@@H](C)c4ccccn4)c(=O)[nH]c3=O)cc(F)cc12	BDNF/NT-3 growth factors receptor (NTRK2, Homo sapiens, UniProt Q16620)	enzyme activity, inhibitor	0.1 µM	inhibition	3.7%
COc1cc2c(cc1OC)C(=O)N(CC1CCN(Cc3ccsc3)CC1)C2	BCHE	enzyme activity, inhibitor, Ellman	1 µM	inhibition	-6.1%
CCN(CC)CCCC[C@H](NC(=O)[C@H](CC(C)C)NC(=O)[C@H](C)NC(=O)[C@H](Cc1ccccc1)NC(=O)c1ccc(C(C)(C)C)cc1)C(=O)N[C@@H](CO)C(=O)OC	Transcription initiation factor TFIID subunit 1-like, BD2 (TAF1L, Homo sapiens, UniProt Q8IZX4)	thermal stability, DSF	25 µM	ΔTm	0.72 °C
COc1cc2c(cc1OC)C(=O)N(Cc1ccccn1)C2	BCHE	enzyme activity, inhibitor, Ellman	1 µM	inhibition	-8.8%
NS(=O)(=O)c1ccc(-c2ncc(Cl)cc2-c2nc3ccccc3s2)cc1	Prostaglandin G/H synthase 1 (PTGS1, Ovis aries, UniProt P05979)	enzyme activity, inhibitor, absorbance	10 µM	inhibition	6.6%
